TCR-CD3 inh: blocks the human TCR-CD3 interaction | inhibition, % at 9.4 µM | AID 651800 | TAMRA-labeled TCR probe fluorescence, biochemical | actives 0.37% (n = 360,000); in the data active = inhibition above about 19%;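 also: recombinant mutant TCR 2C K166C tagged with TAMRA read by polarization; 0% = receptor in buffer alone and 100% = receptor with positive control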
HTRA1 inh: inhibitors of human serine peptidase HTRA1; recombinant HTRA1, FP-rhodamine activity-based probe, fluorescence polarization; AID 504803; Q92743; actives 0.5% (n = 340,000); inhibition, % at 5.96 µM; in the data active = inhibition above about 36%;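 also: 0% = enzyme with DMSO and 100% = wells lacking enzyme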
SIAE primary: blocks human sialic acid acetylesterase; SIAE FP-Rh probe binding, fluorescence polarization; inhibition, % at 9.66 µM; actives 0.69% (n = 370,000);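 active = inhibition above a cutoff: mean of compounds within the control limits plus 3 SD of those, cut at about 17% in these data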;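 also: 0% = plate median of compound wells and 100% = probe without SIAE protein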
mABHD4 FP: ABHD4 (mouse) inhibition, primary FP screen. AID 720543. inhibition, % at 8.92 µM. purified mABHD4, FP-Rh probe fluorescence polarization. Q8VD66. actives 0.54% (n = 370,000);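 active = inhibition exceeding the mean over every tested compound plus 3 SD, cut at about 30% in these data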;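 also: 0% = plate median of compound wells and 100% = S159A mutant with DMSO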
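Test system: mouse ABHD4 enzyme, wild type. Reagent: FP-Rh fluorescent activity-based probe, added after compound pre-incubation. Timing: pre-incubation 45 min, probe exposure 60 min, at 25 °C. Technique: FP readout, ex 525 nm / em 598 nm. Benchmarks: high control S159A mutant with DMSO, low control median of compound wells.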
PRMT1 FP inh: blocks human protein arginine methyltransferase 1; Q99873; recombinant PRMT1, activity-based probe fluorescence polarization; inhibition, % at 2.79 µM; actives 1.3% (n = 370,000);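 active = inhibition above about 21% made by adding two undisclosed values, limit read from the data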
Target sequence (Q99873 whole entry, looked up): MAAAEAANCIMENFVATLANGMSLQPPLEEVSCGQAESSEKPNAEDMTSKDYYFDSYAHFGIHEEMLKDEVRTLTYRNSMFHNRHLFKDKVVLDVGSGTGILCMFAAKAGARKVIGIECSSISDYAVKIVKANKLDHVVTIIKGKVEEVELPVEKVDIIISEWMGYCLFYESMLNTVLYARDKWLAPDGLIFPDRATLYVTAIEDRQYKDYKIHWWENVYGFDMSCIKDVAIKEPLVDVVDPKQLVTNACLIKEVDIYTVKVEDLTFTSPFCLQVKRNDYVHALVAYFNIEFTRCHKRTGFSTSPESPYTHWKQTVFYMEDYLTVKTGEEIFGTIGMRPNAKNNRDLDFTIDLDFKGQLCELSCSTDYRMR
Starred values were filed as active, the others as inactive; nt = not tested or not shown; + = active, no number. Sampled rows, rich in hits. Any-hit rate of the full collection: about 2.6%.

SMILES	TCR-CD3 inh	HTRA1 inh	SIAE primary	mABHD4 FP	PRMT1 FP inh
CCOC(=O)c1oc2cc(O)ccc2c(=O)c1-c1ccccc1OC	5	-5	2	-5	2
O=C(/C=C/c1ccco1)NC(=S)Nc1ccc(C(=O)O)cc1	11	12	2	26	24*
O=C(O)c1ccccc1Nc1ccccc1C(=O)O	2	-3	3	0	-2
O=c1c2ccccc2sn1-c1ccccc1	-9	-13	4	3	95*
Cc1cccc(NC2=C(NC(=O)c3ccccc3)C(=O)c3ccccc3C2=O)c1	7	9	13	15	29*
CN(C)c1ccc(-c2nc3cnccn3c2Nc2ccc3c(c2)OCCO3)cc1	-5	0	7	3	4
COC(=O)[C@]12C[C@H](CC(=O)NCc3ccc(C)o3)C(=O)N(Cc3ccc(Cl)cc3Cl)C1=C[C@H](C(C)(C)C)O[C@@H]2C	nt	nt	-7	-13	4
COc1ccccc1NC1=C(NC(C)=O)C(=O)c2ccccc2C1=O	-3	8	-7	5	25*
Cc1cc(OC[C@@H](O)CN2CCC(C(O)(c3ccccc3)c3ccccc3)CC2)ccc1Br	nt	nt	-10	13	1
COc1ccccc1C=NNC(=O)CSc1nc2ccccc2n1Cc1ccc(Cl)cc1	nt	nt	-12	-12	-2
CSCCCNc1nc(C)nc2c1nnn2Cc1ccccc1	nt	nt	6	-5	-5
CC(=O)NC1C(=O)N=C(SC(C)C(=O)Nc2cccc(Cl)c2)NC1=O (stereo not given)	5	5	-7	1	22*
CCCCCCCCCCCC1=C(O)C(=O)C=C(O)C1=O	nt	43*	nt	nt	nt
COc1ccc(N(C(C)=O)S(=O)(=O)c2cccs2)cc1	-1	4	-2	-1	-2
COc1ccc(-c2ccc(C(=S)N3CCN(C(C)=O)CC3)o2)cc1	8	0	2	6	22*
COc1ccc(CN(CCN2CCOCC2)C(=O)c2cccc(F)c2F)cc1OC	nt	nt	5	4	-1
CC(C)(C)OC(=O)NCc1ccccc1/C=C/S(=O)(=O)NCc1ccccc1	nt	nt	-6	-1	5
Cc1ccc(C)c(S(=O)(=O)Nc2cc(SCC(=O)O)c(O)c3ccccc23)c1	nt	45*	nt	nt	nt
CN1C(=O)C[C@@](C#N)(C(=O)N2CCCC2)[C@H]1c1ccccc1	nt	nt	0	4	2
COc1ccccc1N(CC(=O)NCc1ccco1)S(=O)(=O)c1ccc(C)cc1	6	2	-12	6	21*
Cc1ccc(NC(=S)N(CCN(C)C)Cc2cccs2)c(C)c1	1	0	12	2	22*
CCC[C@H](CN[C@@H](CNC)[C@H](C)CC)NCCc1cc(C(F)(F)F)cc(C(F)(F)F)c1	1	4	9	27	-2
CCC(=O)N1CCN(c2ccc(NC(=O)c3ccc4c(c3)OCO4)cc2)CC1	-2	12	101*	-3	0
CC(C)CC(=O)/C=C/n1c(=S)oc2ccccc21	5	1	6	-6	-2
C(=Nc1ccc(Nc2ccccc2)cc1)c1ccc2ccccc2c1	nt	73*	nt	nt	nt
SMILES	TCR-CD3 inh	HTRA1 inh	SIAE primary	mABHD4 FP	PRMT1 FP inh
CCC(c1nnnn1Cc1ccco1)N(CCN1CCOCC1)Cc1cc2cc(C)ccc2[nH]c1=O (stereo not given)	8	0	3	4	21*
COC(=O)C1CN(CC(C)C)CCS(=O)(=O)N1Cc1ccc(Cl)cc1 (stereo not given)	nt	nt	3	-1	-6
CCN(CC)c1ccc(/C=N/N(c2ccccc2)c2ccccc2)c(O)c1	-6	23	3	5	1
Nc1c(N)c2ccccc2oc1=O	-2	-8	13	11	5
O=C1CSC(=S)N1/N=C/C=C/c1ccccc1	-3	15	8	8	21*
O=[N+]([O-])c1ccc(O)c(C=Nc2ccc3nc(-c4ccccc4)[nH]c3c2)c1	7	8	12	22	-4
COc1cc(/C=C/C(=O)c2ccccc2)cc(OC)c1OC	nt	nt	-3	-8	-2

Screening data: PubChem BioAssay, The Scripps Research Institute Molecular Screening Center
